Experimental data collected from several papers.
Compare with care: the assays were run in different laboratories.
ALOX5: Polyunsaturated fatty acid 5-lipoxygenase (ALOX5, Homo sapiens, UniProt P09917)
HTR1D: 5-hydroxytryptamine receptor 1D (HTR1D, Homo sapiens, UniProt P28221)

COc1cc(Nc2ncc(F)c(Nc3ccc4c(n3)NC(=O)C(C)(C)O4)n2)cc(OC)c1OC
IC50 (ALOX5; enzyme activity, inhibitor): 5.01 µM

COc1ccccc1N1CCN(Cc2coc3ccc(C)cc3c2=O)CC1
Ki (HTR1D; ligand displacement, radioligand): 0.464 µM

CC(C)[C@H](NC(=O)[C@H](CCCNC(=N)N)NC(=O)N[C@@H](Cc1ccccc1)C(=O)O)C(=O)N[C@H](C=O)CCCNC(=N)N
IC50 (Transmembrane protease serine 2 (TMPRSS2, Homo sapiens, UniProt O15393); enzyme activity, inhibitor, fluorescence; pH 8): 0.38 µM

OC(c1ccc(F)cc1)C(F)(F)CCN1CCC(O)(c2ccc(Cl)cc2)CC1 (racemic)
Ki (HTR1D; cell-free assay, radioligand): 4.88 µM

CCCCCc1cc(O)c2c(c1)OC(C)(CCC=C(C)C)C=C2 (stereo not shown)
IC50 (ALOX5; enzyme activity, inhibitor): 1.6 µM

C[C@H](N)Cn1ncc2ccc3c(c21)CCCO3
Ki (HTR1D; ligand displacement, radioligand): 6.9 µM

CC[C@H]1NC(=O)[C@@H]2CSC(=N2)[C@@H](Cc2ccccc2)N(C)C(=O)[C@@H]2CCCN2C(=O)[C@H](C(C)C)N(C)C(=O)[C@H](Cc2ccccc2)OC(=O)[C@H](C)[C@@H](C)NC(=O)[C@@H]([C@@H](C)O)NC(=O)[C@@H](CC(C)C)N(C)C(=O)[C@@H]2CSC1=N2
IC50 (Dipeptidyl peptidase 8 (Homo sapiens, UniProt Q6V1X1); enzyme activity, inhibitor): 11.5 µM

Cn1cc(-c2cc(F)cc(N3CCn4c(cc5c4CCCC5)C3=O)c2CO)cc(Nc2ccc(N3CCN(C4COC4)CC3)cn2)c1=O
Ki (Tyrosine-protein kinase Yes (YES1, Homo sapiens, UniProt P07947); enzyme activity, inhibitor, FRET): 0.637 µM

CCOc1ccccc1N1CCN(Cc2coc3ccccc3c2=O)CC1
Ki (HTR1D; ligand displacement, radioligand): 0.633 µM

O=C(CCCCCCNC(=O)c1cnc(N(c2ccccc2)c2ccccc2)nc1)NO
EC50 (ATP-dependent translocase ABCB1 (ABCB1, Homo sapiens, UniProt P08183); ATPase activity, activator; cell membranes): ~7.5 µM

C[C@H](NC(=O)[C@@H](CCC(=O)O)NC(=O)CN1CCN(CC(=O)O)CCN(CC(=O)O)CCN(CC(=O)O)CC1)C(=O)N[C@@H](Cc1ccc(O)cc1)C(=O)NCC(=O)N[C@@H](Cc1c[nH]c2ccccc12)C(=O)N[C@H](C(=O)N[C@@H](CC(=O)O)C(=O)N[C@@H](Cc1cccc2ccccc12)C(N)=O)c1ccccc1
IC50 (Gastrin/cholecystokinin type B receptor (Rattus norvegicus, UniProt P30553); ligand displacement, radioligand): 0.0568 µM

Cc1cccc(N2CCN(Cc3coc4ccc(Cl)cc4c3=O)CC2)c1C
Ki (HTR1D; ligand displacement, radioligand): 0.546 µM

CSCC[C@H](NC(=O)[C@@H]1CCCN1C(=O)CNC(=O)c1ccc2c(c1)C(=O)OC21c2ccc(O)cc2Oc2cc(O)ccc21)C(=O)N[C@@H](CCC(N)=O)C(=O)N[C@H](C(=O)N[C@@H](CO)C(=O)N[C@H](C(=O)N1CCC[C@H]1C(=O)N[C@@H](CCCCN)C(=O)N[C@@H](CC(N)=O)C(=O)NCC(=O)O)[C@@H](C)OP(=O)(O)O)[C@@H](C)O
Kd (Serine/threonine-protein kinase PLK2, polo-box (PLK2, Homo sapiens, UniProt Q9NYY3); binding, FP): 0.0504 µM

OC12CCCCC1C(c1ccccc1)NCC2 (stereo not shown)
Ki (Sodium-dependent serotonin transporter (Slc6a4, Rattus norvegicus, UniProt P31652); ligand displacement, radioligand): > 20 µM

CC(C)Cc1ccc([C@@H](C)C(=O)O)cc1
IC50 (Histone acetyltransferase KAT2B (KAT2B, Homo sapiens, UniProt Q92831); enzyme activity, inhibitor, mobility shift): ~6000 µM

C[C@@]1(F)[C@H](O)[C@@H](COP(=O)(O)OP(=O)(O)OP(=O)(O)O)O[C@H]1n1ccc(=O)[nH]c1=O
IC50 (DNA polymerase subunit gamma-1 (POLG, Homo sapiens, UniProt P54098); enzyme activity, inhibitor): > 100 µM
